From ChEMBL document CHEMBL1135333, “Long-chain aminoalcohol and diamine derivatives induce apoptosis through a caspase-3 dependent pathway” (Bioorg Med Chem Lett, 2002)

tested on: Jurkat; assay: Inhibitory concentration required for 50% apoptosis induction was evaluated using jurkat cells (T-lymphoma cells); type: functional, cell-based; settings: Homo sapiens; call rule not given here
In short: (§1)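 Jurkat T-lymphoma cells exposed 24 h to rising concentrations (0.1–100 μM). Ethanol-fixed cells then RNase-digested and stained with propidium iodide. Flow-cytometric cell-cycle analysis scored the hypodiploid (sub-G0/G1) fraction as apoptotic cells with fragmented DNA. IC50 taken from these concentration–response series.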

Structure (SMILES) | IC50
CCCCCCCCCCCCCCC(CN)NC(=O)OC(C)(C)C (stereo not given) | 6 µM
CCCCCCCCCCCCCCC(N)CN(CC(=O)OCC)CC(=O)OCC (stereo not given) | 32 µM
CCCCCCCCCCCCCCC(CO)NCC (stereo not given) | 6 µM
CCCCCCCCCCCCCCC(CO)NC(=O)OC(C)(C)C (stereo not given) | 28 µM
CCCCCCCCCCCCCCC(COCc1ccccc1)NC(=O)CCC(=O)O (stereo not given) | 30 µM
CCCCCCCCCCCCCCC(CO)NC(=O)CCCC(=O)O (stereo not given) | 24 µM
CCCCCCCCCCCCCCC(N)CNCCCCC(=O)O (stereo not given) | 55 µM
CCCCCCCCCCCCCCC(O)CNC1CCCCC1 (stereo not given) | 6 µM
CCCCCCCCCCCCCCC(O)CNCc1ccccc1 (stereo not given) | 27 µM
CCCCCCCCCCCCCCC(COCc1ccccc1)NCC (stereo not given) | 6 µM
CCCCCCCCCCCCCCC(CNCCCCC(=O)O)NC(=O)OC(C)(C)C (stereo not given) | 18 µM
CCCCCCCCCCCCCCC(CO)NCCCCCC (stereo not given) | 6 µM
CCCCCCCCCCCCCCC(CO)N(CC)CC (stereo not given) | 1 µM
CCCCCCCCCCCCCCC(COCc1ccccc1)NCC(=O)O (stereo not given) | 3 µM
CCCCCCCCCCCCCCC(CN(CC(=O)OCC)CC(=O)OCC)NC(=O)OC(C)(C)C (stereo not given) | > 60 µM
CCCCCCCCCCCCCCC(CN(CC)CC)NC(=O)OC(C)(C)C (stereo not given) | 21 µM
CCCCCCCCCCCCCCC(COCc1ccccc1)N(CC)CC (stereo not given) | 20 µM
CCCCCCCCCCCCCCC(N)COCc1ccccc1 (stereo not given) | 3 µM
CCCCCCCCCCCCCCC(N)CO (stereo not given) | 7 µM
CCCCCCCCCCCCCCC(N)CNCC(=O)O (stereo not given) | 31 µM
CCCCCCCCCCCCCCC(N)CN(CC)CC (stereo not given) | 7 µM
CCCCCCCCCCCCCCC(N)CN (stereo not given) | 55 µM
CCCCCCCCCCCCCCC(CNCC)NC(=O)OC(C)(C)C (stereo not given) | 6 µM
CCCCCCCCCCCCCCC(COCc1ccccc1)NC(=O)CCCC(=O)O (stereo not given) | > 50 µM
CCCCCCCCCCCCCCC(CNCC(=O)OCC)NC(=O)OC(C)(C)C (stereo not given) | 28 µM

tested on: Jurkat; assay: Inhibitory concentration required for 50% apoptosis induction was evaluated using jurkat cells (T-lymphoma cells); NA means not active.; type: functional, cell-based, Homo sapiens; settings: not given; in short: as §1

Structure (SMILES) | IC50
CCCCCCCCCCCCCCC(=O)NC(CCCCCCCCCCCCCC)COC(=O)CCCCCC (stereo not given) | Not Active
CCCCCCCCCCCCCCC(N)CNCC(=O)OCC (stereo not given) | Not Active
CCCCCCCCCCCCCCC(CN(CC)CC)NCCCCC(=O)O (stereo not given) | Not Active
CCCCCCCCCCCCCCC(COC(=O)CCCCCC)NC(=O)CCCCCC (stereo not given) | Not Active
CCCCCCCCCCCCCCC(=O)NC(CCCCCCCCCCCCCC)COC(=O)CCCCCCCCCCCCCC (stereo not given) | Not Active
